Assay results reported in ChEMBL document CHEMBL4130443, “Targeting breast cancer stem cells by novel HDAC3-selective inhibitors” (Eur J Med Chem, 2017).
Active and inactive are the calls of the source. The calls are words filed in the database; no cut-off is given here.

Columns and labels:
[1] = biological target: Histone deacetylase 3/Nuclear receptor corepressor 2 (HDAC3/NCoR2) (Homo sapiens, UniProt O15379); experiment: Inhibition of human HDAC3/NCOR2 using p53 (379 to 382 residues) derived fluorogenic peptide RHKKAc; format: protein-complex assay
Sequence of Histone deacetylase 3/Nuclear receptor corepressor 2 (HDAC3/NCoR2) (O15379 whole entry, the tested form may be a part): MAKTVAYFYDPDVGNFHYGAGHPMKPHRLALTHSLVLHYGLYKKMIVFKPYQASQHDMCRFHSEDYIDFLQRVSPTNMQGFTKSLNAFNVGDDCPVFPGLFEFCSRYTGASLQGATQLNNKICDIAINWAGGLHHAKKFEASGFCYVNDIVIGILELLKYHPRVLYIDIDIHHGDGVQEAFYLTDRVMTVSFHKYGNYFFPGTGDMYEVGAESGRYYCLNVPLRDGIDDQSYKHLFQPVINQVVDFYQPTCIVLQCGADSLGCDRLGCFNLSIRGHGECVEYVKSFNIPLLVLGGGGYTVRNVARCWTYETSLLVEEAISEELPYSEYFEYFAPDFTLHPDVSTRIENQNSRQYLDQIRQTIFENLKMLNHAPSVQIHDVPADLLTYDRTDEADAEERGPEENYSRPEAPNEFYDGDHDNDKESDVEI
Sequence of Histone deacetylase 3/Nuclear receptor corepressor 2 (HDAC3/NCoR2) (Q9Y618 whole entry, further chain, the tested form may be a part): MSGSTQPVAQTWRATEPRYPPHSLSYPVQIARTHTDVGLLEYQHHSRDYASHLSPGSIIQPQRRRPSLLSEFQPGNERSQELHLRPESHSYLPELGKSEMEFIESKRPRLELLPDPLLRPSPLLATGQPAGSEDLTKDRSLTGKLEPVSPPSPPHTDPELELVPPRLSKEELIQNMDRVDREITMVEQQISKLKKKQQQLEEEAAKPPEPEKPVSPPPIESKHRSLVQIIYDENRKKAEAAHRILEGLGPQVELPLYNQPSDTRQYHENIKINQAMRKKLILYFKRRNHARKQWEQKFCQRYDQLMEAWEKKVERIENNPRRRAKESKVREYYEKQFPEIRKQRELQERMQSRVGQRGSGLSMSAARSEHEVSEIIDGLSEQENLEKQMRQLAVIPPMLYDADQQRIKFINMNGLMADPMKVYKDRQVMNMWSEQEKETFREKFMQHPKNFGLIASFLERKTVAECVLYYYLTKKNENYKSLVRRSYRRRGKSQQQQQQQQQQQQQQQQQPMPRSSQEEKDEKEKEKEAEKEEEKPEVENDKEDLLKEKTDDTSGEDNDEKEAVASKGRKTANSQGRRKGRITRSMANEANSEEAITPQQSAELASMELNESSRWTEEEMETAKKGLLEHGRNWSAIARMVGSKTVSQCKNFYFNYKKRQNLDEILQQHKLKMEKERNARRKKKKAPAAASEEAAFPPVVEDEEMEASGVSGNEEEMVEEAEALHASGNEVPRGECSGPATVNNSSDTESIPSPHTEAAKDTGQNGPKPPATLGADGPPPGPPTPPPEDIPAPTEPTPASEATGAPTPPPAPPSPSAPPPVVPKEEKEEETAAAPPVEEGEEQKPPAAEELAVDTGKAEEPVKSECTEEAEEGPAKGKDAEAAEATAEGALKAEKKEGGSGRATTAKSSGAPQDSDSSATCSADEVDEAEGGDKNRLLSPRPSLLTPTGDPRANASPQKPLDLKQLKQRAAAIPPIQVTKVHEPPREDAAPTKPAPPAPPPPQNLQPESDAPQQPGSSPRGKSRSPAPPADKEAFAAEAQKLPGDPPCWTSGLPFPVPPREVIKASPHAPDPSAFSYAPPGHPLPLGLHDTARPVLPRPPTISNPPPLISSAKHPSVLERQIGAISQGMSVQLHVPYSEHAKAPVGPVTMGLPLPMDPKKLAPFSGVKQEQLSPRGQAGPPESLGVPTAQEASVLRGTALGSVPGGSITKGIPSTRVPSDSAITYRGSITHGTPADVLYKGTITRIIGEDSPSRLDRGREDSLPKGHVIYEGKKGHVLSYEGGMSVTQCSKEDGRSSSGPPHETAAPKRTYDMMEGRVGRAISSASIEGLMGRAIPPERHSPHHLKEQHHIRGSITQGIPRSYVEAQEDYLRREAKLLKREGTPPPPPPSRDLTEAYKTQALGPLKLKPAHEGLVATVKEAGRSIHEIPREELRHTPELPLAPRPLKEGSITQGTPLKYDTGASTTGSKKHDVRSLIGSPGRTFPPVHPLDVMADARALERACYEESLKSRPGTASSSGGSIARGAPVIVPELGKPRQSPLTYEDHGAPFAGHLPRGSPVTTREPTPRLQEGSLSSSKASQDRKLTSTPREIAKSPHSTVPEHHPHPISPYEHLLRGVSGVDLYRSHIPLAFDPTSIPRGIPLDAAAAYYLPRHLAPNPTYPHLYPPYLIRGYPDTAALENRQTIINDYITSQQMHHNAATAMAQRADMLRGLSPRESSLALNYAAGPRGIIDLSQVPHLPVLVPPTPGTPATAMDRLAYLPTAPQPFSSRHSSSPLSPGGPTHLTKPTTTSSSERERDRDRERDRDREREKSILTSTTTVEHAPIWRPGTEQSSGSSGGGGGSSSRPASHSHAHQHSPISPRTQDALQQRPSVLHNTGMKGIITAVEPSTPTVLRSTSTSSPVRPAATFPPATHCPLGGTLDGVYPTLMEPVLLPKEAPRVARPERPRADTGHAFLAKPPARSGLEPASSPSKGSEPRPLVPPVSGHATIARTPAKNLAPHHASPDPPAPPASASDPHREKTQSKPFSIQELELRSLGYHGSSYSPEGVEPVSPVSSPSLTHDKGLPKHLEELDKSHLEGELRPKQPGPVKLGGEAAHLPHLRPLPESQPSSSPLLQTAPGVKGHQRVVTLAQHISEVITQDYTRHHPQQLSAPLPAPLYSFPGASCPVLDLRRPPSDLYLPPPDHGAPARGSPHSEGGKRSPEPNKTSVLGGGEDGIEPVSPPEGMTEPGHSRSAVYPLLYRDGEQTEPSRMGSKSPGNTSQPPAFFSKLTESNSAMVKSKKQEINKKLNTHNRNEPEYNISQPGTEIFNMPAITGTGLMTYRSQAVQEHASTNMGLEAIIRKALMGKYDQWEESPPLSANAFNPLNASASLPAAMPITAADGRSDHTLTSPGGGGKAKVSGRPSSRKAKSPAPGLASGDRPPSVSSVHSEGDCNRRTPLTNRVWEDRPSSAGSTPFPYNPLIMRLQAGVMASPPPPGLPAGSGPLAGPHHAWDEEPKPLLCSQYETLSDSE

Histone deacetylase 2 [2] = biological target: T1, Histone deacetylase 2 (Homo sapiens, UniProt Q92769); experiment: Inhibition of human HDAC2 using p53 (379 to 382 residues) derived fluorogenic peptide RHKKAc
T1 sequence (Q92769 whole entry, the tested form may be a part): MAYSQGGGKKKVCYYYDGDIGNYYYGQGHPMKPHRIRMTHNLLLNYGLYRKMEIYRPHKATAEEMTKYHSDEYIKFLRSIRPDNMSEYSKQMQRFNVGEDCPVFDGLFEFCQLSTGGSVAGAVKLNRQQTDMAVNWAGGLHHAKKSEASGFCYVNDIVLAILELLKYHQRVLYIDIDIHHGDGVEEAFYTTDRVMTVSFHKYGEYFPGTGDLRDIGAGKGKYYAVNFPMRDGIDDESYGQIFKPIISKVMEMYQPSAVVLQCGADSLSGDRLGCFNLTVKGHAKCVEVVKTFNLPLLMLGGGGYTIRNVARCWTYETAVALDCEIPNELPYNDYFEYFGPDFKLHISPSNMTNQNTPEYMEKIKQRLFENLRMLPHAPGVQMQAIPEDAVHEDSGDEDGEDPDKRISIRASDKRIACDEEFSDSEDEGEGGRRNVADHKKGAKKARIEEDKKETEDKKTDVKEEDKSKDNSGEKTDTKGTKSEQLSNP

Histone deacetylase 1 [3] = biological target: T2, Histone deacetylase 1 (Homo sapiens, UniProt Q13547); experiment: Inhibition of human HDAC1 using p53 (379 to 382 residues) derived fluorogenic peptide RHKKAc
T2 sequence (Q13547 whole entry, the tested form may be a part): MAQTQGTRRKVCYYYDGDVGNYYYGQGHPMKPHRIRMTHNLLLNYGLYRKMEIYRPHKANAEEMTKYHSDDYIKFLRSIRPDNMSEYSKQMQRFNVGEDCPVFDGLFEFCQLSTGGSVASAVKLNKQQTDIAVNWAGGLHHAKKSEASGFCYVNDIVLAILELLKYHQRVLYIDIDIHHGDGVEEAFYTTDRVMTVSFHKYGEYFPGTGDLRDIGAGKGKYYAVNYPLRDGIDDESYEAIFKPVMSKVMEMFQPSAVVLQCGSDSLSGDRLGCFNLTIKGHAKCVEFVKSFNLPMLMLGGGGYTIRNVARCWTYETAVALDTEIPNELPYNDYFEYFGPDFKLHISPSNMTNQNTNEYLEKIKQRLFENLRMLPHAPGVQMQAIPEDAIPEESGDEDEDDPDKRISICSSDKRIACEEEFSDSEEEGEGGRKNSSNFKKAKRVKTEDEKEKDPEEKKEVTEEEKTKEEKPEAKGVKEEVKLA

[4] = biological target: Histone deacetylase 3/Nuclear receptor corepressor 2 (HDAC3/NCoR2) (Homo sapiens) (UniProt O15379+Q9Y618); experiment: Inhibition of human HDAC3/NCOR2 at 1 uM using p53 (379 to 382 residues) derived fluorogenic peptide RHKKAc; format: protein-complex assay
In short: (§1)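 Isoform profiling run by a commercial vendor with compounds at 1 µM. Values are percent inhibition, each the average of two determinations.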

Histone deacetylase 1 [5] = biological target: T2, Histone deacetylase 1; experiment: Inhibition of human HDAC1 at 1 uM using p53 (379 to 382 residues) derived fluorogenic peptide RHKKAc; in short: as §1
Histone deacetylase 2 [6] = biological target: T1, Histone deacetylase 2; experiment: Inhibition of human HDAC2 at 1 uM using p53 (379 to 382 residues) derived fluorogenic peptide RHKKAc; in short: as §1

Row | Compound | IC50 [1] [nM] | IC50 (Histone deacetylase 2 [2]) [nM] | IC50 (Histone deacetylase 1 [3]) [nM] | inhibition [4] | inhibition (Histone deacetylase 1 [5]) | inhibition (Histone deacetylase 2 [6])
1 | CC(C)[C@@H](C(=O)Nc1ccc(C(=O)Nc2ccc(F)cc2N)cn1)c1ccccc1 | 1700 | 8400 | > 10000 |  |  | 
2 | Nc1cc(F)ccc1NC(=O)c1ccc(NC(=O)Cc2ccc(F)cc2)cc1 | 200 | 2700 | 5500 |  |  | 
3 | Nc1cc(F)ccc1NC(=O)c1ccc(NC(=O)Cc2ccc(F)cc2)cn1 | 390 | 3000 | 370 |  |  | 
4 | Nc1cc(F)ccc1NC(=O)c1ccc(NC(=O)[C@@H]2C[C@@H]2c2ccccc2)cc1 (relative stereo) | 200 | 2100 | 1300 |  |  | 
5 | Nc1cc(F)ccc1NC(=O)c1ccc(NC(=O)Cc2ccc(C(F)(F)F)cc2)cn1 | > 10000 | > 10000 | > 10000 |  |  | 

Results, then the compound that gave them:

Row | IC50 [1] [nM] | IC50 (Histone deacetylase 2 [2]) [nM] | IC50 (Histone deacetylase 1 [3]) [nM] | inhibition [4] | inhibition (Histone deacetylase 1 [5]) | inhibition (Histone deacetylase 2 [6]) | Compound
6 | 520 | 2000 | 1100 |  |  |  | Nc1cc(F)ccc1NC(=O)c1ccc(NC(=O)Cc2ccccc2)cn1
7 | 1000 | 4900 | 1200 |  |  |  | Nc1cc(F)ccc1NC(=O)c1ccc(NC(=O)C2CC2c2ccccc2)cn1 (stereo not drawn)
8 | > 10000 | 7800 | 1300 | inactive | inactive | inactive | Nc1cc(F)ccc1NC(=O)c1ccc(NC(=O)CCc2ccccc2)cn1
9 | 800 | 1100 | 1200 |  |  |  | Nc1cc(F)ccc1NC(=O)c1ccc(NC(=O)CCc2ccccc2)cc1
10 | 530 | 4200 | 610 |  |  |  | CC[C@H](C(=O)Nc1ccc(C(=O)Nc2ccc(F)cc2N)nc1)c1ccccc1
